This is an account of results in PMC12278818 (RSC Advances, 2025).

The test system of series [1] is Mycobacterium tuberculosis H37Rv. Kind of series: Microplate alamar blue assay. The format is cell-based. The settings on record: MABA, 7 days, unit as printed mg mL^−1. For orientation: Resazurin is reduced to fluorescent resorufin, in cell work by metabolically active cells.
The subject of another series is A549 cell line. Kind of series: MTT-based cytotoxicity on lung cancer cell line. Also noted: species or system human. The method, boiled down:
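A549 lung cancer cells were exposed to test compounds for 24 h, with cisplatin as the reference. Viability was measured by MTT: viable cells reduce the dye to formazan crystals, which are dissolved in solvent and read at 570 nm. IC50 is the half-maximal inhibitory concentration.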

For another series, the target named is InhA enzyme (Mycobacterium tuberculosis, UniProt P9WGR1). Nature of the series: InhA enzyme inhibition assay. The format is biochemical, M. tuberculosis. The settings on record: for inhibition at 50 µM: read-out: % inhibition InhA at 50 μM of inhibitor.
The test system of series [2] is mouse macrophage cell line (RAW 264.7). To be noted: RAW 264.7, 48 h, MTT.

pIC50: −log10 of the molar value.

Sequence of InhA enzyme (P9WGR1 whole entry, looked up): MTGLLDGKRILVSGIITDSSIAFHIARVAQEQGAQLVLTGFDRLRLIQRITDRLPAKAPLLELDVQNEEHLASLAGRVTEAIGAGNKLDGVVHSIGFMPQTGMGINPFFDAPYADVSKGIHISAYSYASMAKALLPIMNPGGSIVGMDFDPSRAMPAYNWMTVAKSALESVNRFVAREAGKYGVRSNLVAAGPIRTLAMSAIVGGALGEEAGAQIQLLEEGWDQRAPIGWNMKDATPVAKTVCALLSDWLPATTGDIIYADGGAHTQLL

In series [1], “1-(4-(1H-Pyrrol-1-yl)phenyl)-6-(4-(dimethyl amino)phenyl)hexa-2,5-dien-1-one [Compound 3v]” yielded an MIC values of 25 mg/mL.
The same measure, in the same setting: under “1-(4-(1H-Pyrrol-1-yl)phenyl)-6-phenylhexa-2,5-dien-1-one [Compound 3r]” stands greater than 25 mg/mL.
Still for that read-out and setting: under “4-(4-(1H-Pyrrol-1-yl)phenyl)-6-(furan-3-yl)pyrimidin-2-amine [Compound 4b]” stands 25 mg/mL.
Consider `N.N.[Cl][Pt][Cl]` [Cisplatin, reference compound], for which the pIC50 with A549 cell line (A549, MTT) is 5.00.
As to `CC(C)c1ccc(C=CC(=O)c2ccc(-n3cccc3)cc2)cc1` [Compound 3k, 1-(4-(1H-Pyrrol-1-yl)phenyl)-3-(4-isopropylphenyl)prop-2-en-1-one], the inhibition at 50 µM on InhA enzyme amounted to 36%. Further, the “% Toxicity at 25 μg mL^−1” value in series [2] is on record as 30.1%.
The matching figures for `O=C(C=Cc1cccs1)c1ccc(-n2cccc2)cc1` [Compound 3l, 1-(4-(1H-Pyrrol-1-yl)phenyl)-3-(thiophen-2-yl)prop-2-en-1-one]: 36% and 26.6%.
In the case of `COc1ccc(-c2cc(-c3ccc(-n4cccc4)cc3)nc(N)n2)c(OC)c1` [Compound 4c, 4-(4-(1H-Pyrrol-1-yl)phenyl)-6-(2,4-dimethoxyphenyl)pyrimidin-2-amine], the inhibition at 50 µM on InhA enzyme worked out at 16%. Besides, the “% Toxicity at 25 μg mL^−1” value in series [2] turned out to be 25.80%. Moreover, the pIC50 in the series with A549 cell line (Homo sapiens, A549) is 4.26.
Taken in the same sequence, the figures for `COc1ccc(-c2cc(-c3ccc(-n4cccc4)cc3)nc(N)n2)cc1` [Compound 4g, 4-(4-(1H-Pyrrol-1-yl)phenyl)-6-(4-methoxyphenyl)pyrimidin-2-amine] were 36%, 19.09% and 4.31.
The matching figures for `Nc1nc(-c2ccc(-n3cccc3)cc2)cc(-c2ccc(Cl)cc2Cl)n1` [Compound 4h, 4-(4-(1H-Pyrrol-1-yl)phenyl)-6-(2,4-dichlorophenyl)pyrimidin-2-amine]: less than 5%, 26.80% and 3.98.
Consider `CC(C)c1ccc(-c2cc(-c3ccc(-n4cccc4)cc3)nc(N)n2)cc1` [Compound 4k, 4-(4-(1H-Pyrrol-1-yl)phenyl)-6-(4-isopropylphenyl)pyrimidin-2-amine], for which, at InhA enzyme, the inhibition at 50 µM was 10%. In series [2], the “% Toxicity at 25 μg mL^−1” value was 28.90%. This compound gave a pIC50 with A549 cell line (Homo sapiens, A549) of 3.91.
In the case of `COc1cccc(-c2cc(-c3ccc(-n4cccc4)cc3)nc(N)n2)c1O` [Compound 4u, 2-(6-(4-(1H-Pyrrol-1-yl)phenyl)-2-aminopyrimidin-4-yl)-6-methoxyphenol], on InhA enzyme (50 μM inhibitor), the “% inhibition InhA at 50 μM of inhibitor” value is on record as “no inhibition”. Also, at InhA enzyme, the inhibition at 50 µM is less than 5%. Further, the “% Toxicity at 25 μg mL^−1” value in series [2] is 19.10%.

The pIC50 is −log10 of the IC50, conventionally taken in molar units. Read a high pIC50 as a small IC50. Usually inhibition stands for the change of the read-out against control, counted positive when it falls.
